Measurements pooled from the literature.
Compare with care: the assays were run in different laboratories.
Target: Focal adhesion kinase 1 (PTK2, Homo sapiens, UniProt Q05397)

SMILES	effect on	action	method	concentration	measurement	value
Cc1ccc(NC(=O)c2ccc(C)c(C(F)(F)F)c2)cc1C#Cc1nn(C2CCC(O)CC2)c2ncnc(N)c12 (stereo not drawn)	cell-free assay	–	–	10 µM	remaining signal	45%
F[C@@H]1CCN(c2nccc(-c3cnn4ncccc34)n2)C1	cell-free assay	–	–	1 µM	remaining signal	100%
N#CC1(c2ccccn2)CCN(Cc2cc(C(=O)N3CCCC3)c(=O)n3ccccc23)CC1	cell-free assay	–	competition with immobilised ligand	1 µM	remaining binding	89%
Cc1ccc(C(=O)Nc2ccc(CN3CCN(C)CC3)c(C(F)(F)F)c2)cc1C#Cc1cnc2cccnn12	enzyme activity	inhibitor	–	23.5 nM	remaining activity	100%
c1nc2c(Nc3ccc4c(c3)OCCO4)nc(Nc3ccc4c(c3)OCCO4)nc2[nH]1	enzyme activity	inhibitor	–	10 µM	activity vs control	58%
Nc1nc(Nc2ccc(S(N)(=O)=O)cc2)nn1C(=O)c1c(F)cccc1F	cell-free assay	–	–	0.5 µM	remaining signal	95.5%
Cc1nccc(COC(=O)N2C[C@@H]3[C@@H](CNC(=O)c4ccc5[nH]nnc5c4)[C@@H]3C2)n1	cell-free assay	–	competition with immobilised ligand	1 µM	remaining binding	100%
Cc1ccc(Nc2nccc(N(C)c3ccc4c(C)n(C)nc4c3)n2)cc1S(N)(=O)=O	enzyme activity	inhibitor	–	10 µM	inhibition	73%
CS(=O)(=O)Nc1cccc(-c2csc(NC(=O)CSc3nc4nccnc4c(=O)n3CCc3ccccc3)n2)c1	enzyme activity	inhibitor	–	10 µM	inhibition	2%
O=C(Nc1cnn(-c2csc(C(=O)NC3COC3)c2)c1)Nc1ccccc1Cl	enzyme activity	inhibitor	–	5 µM	remaining activity	95.7%
COc1cc2ncnc(Nc3ccc(Oc4ccccc4)c(C)c3C)c2cc1OC	enzyme activity	inhibitor	–	1 µM	inhibition	-1%
CC(=O)Nc1c(C(C)=O)c(=O)n(C)c2nc(-c3ccc(Cl)cc3Cl)c(-c3ccc(Cl)cc3)cc12	cell-free assay	–	competition with immobilised ligand	1 µM	remaining binding	100%
O=C1NC(=O)c2cc(Nc3ccc(F)cc3)c(Nc3ccc(F)cc3)cc21	cell-free assay	–	–	0.5 µM	remaining signal	96%
CCCOc1ccc(OC)c(F)c1C(=O)c1ccc(C(=O)N[C@@H]2CNC[C@H]2NC(=O)c2ccc3[nH]ncc3c2)cc1	enzyme activity	inhibitor	–	10 µM	remaining activity	103%
CC(C)(C)c1nc2c(s1)c1nc(N)ncc1c1ccc(NS(=O)(=O)c3c(F)cccc3F)c(F)c12	enzyme activity	inhibitor	radiometric	1 µM	remaining activity	99%
N[C@@H]1CCN(c2nccc(-c3cnn4ncccc34)n2)C1	cell-free assay	–	–	1 µM	remaining signal	97%
CCOC(=O)c1cc2cc(-c3cc(C(=O)NCc4ccc(C(=O)O)cc4)nn3C)ccc2[nH]1	cell-free assay	–	competition with immobilised ligand	0.1 µM	remaining binding	94%
COc1cc(-c2cc(-c3ccc(N4CCNCC4)cc3)cnc2C)cc(OC)c1OC	enzyme activity	inhibitor	–	0.1 µM	inhibition	26%
O=C(Nc1cnn(-c2csc(C(=O)NC3COC3)c2)c1)Nc1c(F)cccc1Cl	enzyme activity	inhibitor	–	5 µM	remaining activity	89%
Cc1ccc(C(=O)NCc2ccsc2)cc1C#Cc1cn(C(C)C)c2ncnc(N)c12	enzyme activity	inhibitor	–	1 µM	activity vs control	79%
COCCOc1nc(-c2ccc(Cl)nc2)nc2c1CN(C(=O)c1ncn3ccccc13)CC2	cell-free assay	–	competition with immobilised ligand	0.1 µM	remaining binding	99%
Cc1cc(NC(=O)c2cccc3cc(-c4cccc5[nH]nc(N)c45)ccc23)ccc1F	enzyme activity	inhibitor	–	0.1 µM	activity vs control	98%
Cc1[nH]c(/C=C2\C(=O)Nc3ccc(F)cc32)c(C)c1C(=O)N[C@H]1CCN(C(=O)N(C)C)C1	enzyme activity	inhibitor	–	0.1 µM	remaining activity	88%
O=C1Nc2ccc(Cl)cc2C1=Cc1cc(Cl)c(O)c(Cl)c1	cell-free assay	–	–	0.5 µM	remaining signal	91.5%
Cc1nc(C2CCN(C(=O)c3ccc(OC(F)(F)F)cc3N)CC2)c2ncc(N3CCN(C)CC3)cc2n1	cell-free assay	–	competition with immobilised ligand	1 µM	remaining binding	91%
C=CC(=O)Nc1cc(Nc2nccc(Nc3cc(Cl)c(F)cc3C(C)(C)O)n2)c(OC)cc1N1CC[C@@H](N(C)C)C1	enzyme activity	inhibitor	–	1 µM	inhibition	74%
C[C@H](c1cccc(C#N)c1)n1cc(Cl)cc(C(N)=O)c1=N	cell-free assay	–	competition with immobilised ligand	1 µM	remaining binding	100%
CCN(CC)c1ccc(C2=NNC(=O)CC2C)cc1[N+](=O)[O-] (stereo not drawn)	enzyme activity	inhibitor	–	10 µM	remaining activity	96%
CSc1cccnc1N1CCN(Cc2nc3ccccc3[nH]2)CC1	cell-free assay	–	competition with immobilised ligand	1 µM	remaining binding	100%
CC/C(=N\NC(=O)NCc1cccc(O)c1)c1ccc(O)c(C)c1O	enzyme activity	inhibitor	–	0.1 µM	inhibition	-3.8%
